Laboratory results published in publication PMC3149845 (The Journal of neuroscience : the official journal of the …, 2011).
pEC50: −log10 of the molar value. Read-outs that look alike come from different tables or passages of the source. Peptide text beside a SMILES is read from it.

What was measured:
[1] = target: smTas1R2:T40S+smTas1R3 (Saimiri sciureus, UniProt A3QP08, T40S); assay: Ca2+ mobilization, mutated squirrel monkey receptor; assay type: cell-based, squirrel monkey (Saimiri sciureus); conditions: aspartame 10mM, neotame 1mM, sucralose 2 mM; compared with smTas1R2/smTas1R3
[2] = target: smTas1R2:S67I/E142D+smTas1R3 (Saimiri sciureus, UniProt A3QP08, E142D/S67I); assay: as above; assay type: cell-based, squirrel monkey (Saimiri sciureus); conditions: for response in dose-response experiment: versus smTas1R2+smTas1R3; for Bottom (B) of sigmoid dose-response fit / Top (T) of sigmoid dose-response fit: ΔF/F normalized to maximum response of hTas1R2/hTas1R3 to neotame
[3] = target: smTas1R2:T40S/S67I+smTas1R3 (Saimiri sciureus, UniProt A3QP08, S67I/T40S); assay: as above; assay type: cell-based, squirrel monkey (Saimiri sciureus); conditions: aspartame 10mM, neotame 1mM, sucralose 2 mM
[4] = target: smTas1R2:T40S/E142D+smTas1R3 (Saimiri sciureus, UniProt A3QP08, E142D/T40S); assay: as above; assay type: cell-based, squirrel monkey (Saimiri sciureus); conditions: for response in dose-response experiment: versus smTas1R2+smTas1R3
[5] = target: T1, hTas1R2/hTas1R3 (Homo sapiens, UniProt Q8TE23); assay: Ca2+ mobilization, wild type human sweet taste receptor; assay type: cell-based; conditions: for response in dose-response experiment: HEK293E cells with Gα16-gust44; for Bottom (B) of sigmoid dose-response fit / Top (T) of sigmoid dose-response fit: ΔF/F normalized to maximum response of hTas1R2/hTas1R3 to neotame
T1 sequence (Q8TE23 20-839): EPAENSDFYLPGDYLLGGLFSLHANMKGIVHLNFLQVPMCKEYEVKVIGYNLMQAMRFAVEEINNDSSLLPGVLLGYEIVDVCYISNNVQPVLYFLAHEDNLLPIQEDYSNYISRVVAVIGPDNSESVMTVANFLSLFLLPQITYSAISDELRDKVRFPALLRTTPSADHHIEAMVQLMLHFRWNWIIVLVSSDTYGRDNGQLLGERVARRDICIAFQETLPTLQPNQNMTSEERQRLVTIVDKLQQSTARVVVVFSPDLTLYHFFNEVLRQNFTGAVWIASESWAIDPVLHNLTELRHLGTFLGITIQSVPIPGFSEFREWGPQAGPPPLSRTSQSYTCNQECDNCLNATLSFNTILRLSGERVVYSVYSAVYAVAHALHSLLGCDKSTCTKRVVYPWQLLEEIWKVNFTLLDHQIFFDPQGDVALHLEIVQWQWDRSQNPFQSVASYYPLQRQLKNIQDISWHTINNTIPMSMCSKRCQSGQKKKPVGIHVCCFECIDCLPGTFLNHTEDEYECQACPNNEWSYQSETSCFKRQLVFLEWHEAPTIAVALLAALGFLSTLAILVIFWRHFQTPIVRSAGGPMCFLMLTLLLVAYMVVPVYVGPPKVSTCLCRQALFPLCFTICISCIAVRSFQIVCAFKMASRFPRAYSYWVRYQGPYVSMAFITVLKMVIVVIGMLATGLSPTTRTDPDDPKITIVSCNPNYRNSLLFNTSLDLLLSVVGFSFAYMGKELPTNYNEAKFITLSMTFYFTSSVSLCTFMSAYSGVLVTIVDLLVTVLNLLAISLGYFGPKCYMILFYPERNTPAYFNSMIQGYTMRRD
T1 sequence (Q7RTX0 21-852 partner): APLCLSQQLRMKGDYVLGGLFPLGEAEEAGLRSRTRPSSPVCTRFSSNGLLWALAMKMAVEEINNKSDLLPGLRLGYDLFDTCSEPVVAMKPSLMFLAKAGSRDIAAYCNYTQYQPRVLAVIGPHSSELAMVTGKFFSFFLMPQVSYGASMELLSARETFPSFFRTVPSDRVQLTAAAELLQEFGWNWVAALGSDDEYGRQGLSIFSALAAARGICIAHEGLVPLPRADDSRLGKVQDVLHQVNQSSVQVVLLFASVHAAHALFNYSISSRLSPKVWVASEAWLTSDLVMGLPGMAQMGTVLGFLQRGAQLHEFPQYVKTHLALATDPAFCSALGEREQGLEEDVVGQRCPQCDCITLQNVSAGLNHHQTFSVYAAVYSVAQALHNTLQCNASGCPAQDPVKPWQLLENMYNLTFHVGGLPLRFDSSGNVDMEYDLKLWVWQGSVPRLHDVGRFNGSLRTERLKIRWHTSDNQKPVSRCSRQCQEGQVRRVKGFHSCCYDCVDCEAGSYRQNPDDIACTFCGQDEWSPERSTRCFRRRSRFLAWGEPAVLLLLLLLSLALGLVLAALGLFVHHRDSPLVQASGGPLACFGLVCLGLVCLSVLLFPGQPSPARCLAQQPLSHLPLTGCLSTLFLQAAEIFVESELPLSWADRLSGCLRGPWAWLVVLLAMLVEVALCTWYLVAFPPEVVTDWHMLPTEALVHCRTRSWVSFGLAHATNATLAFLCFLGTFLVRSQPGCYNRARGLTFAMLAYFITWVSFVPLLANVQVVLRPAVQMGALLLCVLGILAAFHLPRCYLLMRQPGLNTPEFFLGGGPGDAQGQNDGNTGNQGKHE
Procedure, shortened: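 HEK293E cells (Opti-MEM, 5% FBS, 37°C) were seeded at 50,000/well and cotransfected with Tas1R plasmids and Gα16-gust44 (0.06 μg each per well). Medium changed at 20 h; assayed 24 h later after 1 h loading with 3 μm Fluo-4 AM in HBSS/20 mm HEPES. Fluorescence (ex 488/em 525 nm) read 2 s apart; tastant added at 30 s, 150 s further. Peak ΔF/F sigmoid-fitted; three independent experiments.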

[6] = ΔF/F normalized to maximum response of hTas1R2/hTas1R3 to neotame
[7] = HEK293E cells with Gα16-gust44, dose-response, calcium mobilization

Chain of smTas1R2:S67I/E142D+smTas1R3 (A3QP08 20-834 S67I/E142D): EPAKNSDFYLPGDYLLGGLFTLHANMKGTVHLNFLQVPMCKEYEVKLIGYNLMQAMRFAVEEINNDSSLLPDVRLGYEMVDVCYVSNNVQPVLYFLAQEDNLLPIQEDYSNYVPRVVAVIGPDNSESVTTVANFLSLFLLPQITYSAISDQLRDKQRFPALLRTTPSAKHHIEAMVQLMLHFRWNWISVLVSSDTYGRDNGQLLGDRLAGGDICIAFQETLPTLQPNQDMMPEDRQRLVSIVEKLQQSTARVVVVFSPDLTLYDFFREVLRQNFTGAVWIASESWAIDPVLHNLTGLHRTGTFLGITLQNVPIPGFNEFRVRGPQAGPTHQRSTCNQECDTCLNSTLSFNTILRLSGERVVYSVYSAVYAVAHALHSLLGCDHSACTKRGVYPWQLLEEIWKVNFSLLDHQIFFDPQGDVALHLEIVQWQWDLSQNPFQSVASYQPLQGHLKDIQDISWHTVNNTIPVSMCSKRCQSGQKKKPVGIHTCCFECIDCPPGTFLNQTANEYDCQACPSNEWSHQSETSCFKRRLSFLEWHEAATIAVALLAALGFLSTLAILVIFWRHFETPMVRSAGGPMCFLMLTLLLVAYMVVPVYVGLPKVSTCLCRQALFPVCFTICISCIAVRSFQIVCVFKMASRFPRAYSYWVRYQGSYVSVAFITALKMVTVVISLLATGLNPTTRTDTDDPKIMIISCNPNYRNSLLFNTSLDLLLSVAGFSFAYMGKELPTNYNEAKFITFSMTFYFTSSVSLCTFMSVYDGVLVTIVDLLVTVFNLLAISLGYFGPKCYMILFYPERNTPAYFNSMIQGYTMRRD
Chain of smTas1R2:T40S/E142D+smTas1R3 (A3QP08 20-834 T40S/E142D): as the sequence (A3QP08 20-834 S67I/E142D) above, with T21S, I48S counted along it
Chain of smTas1R2:T40S/S67I+smTas1R3 (A3QP08 20-834 T40S/S67I): as the sequence (A3QP08 20-834 S67I/E142D) above, with T21S, D123E counted along it
Chain of smTas1R2:T40S+smTas1R3 (A3QP08 20-834 T40S): as the sequence (A3QP08 20-834 S67I/E142D) above, with T21S, I48S, D123E counted along it

COC(=O)[C@H](Cc1ccccc1)NC(=O)[C@@H](N)CC(=O)O [aspartame, L-α-aspartly-L-phenylalanine methyl ester] (H-Asp-Phe-OMe)
calcium response to sweetener [1]: not able to recover
pEC50 [2]: 2.25
response in dose-response experiment ([2]; dose-response): good response
Bottom (B) of sigmoid dose-response fit [2]: −0.6682
Top (T) of sigmoid dose-response fit [2]: 26.17
calcium response to sweetener [3]: no response
pEC50 [4]: 2.85
response in dose-response experiment ([4]; dose-response): good response
Bottom (B) of sigmoid dose-response fit [4, 6]: −3.314
Top (T) of sigmoid dose-response fit [4, 6]: 42.4
pEC50 [5]: 2.30
response in dose-response experiment [5]: good response
Bottom (B) of sigmoid dose-response fit [5]: 7.074
Top (T) of sigmoid dose-response fit [5]: 73.32

COC(=O)[C@H](Cc1ccccc1)NC(=O)[C@H](CC(=O)O)NCCC(C)(C)C [neotame]
calcium response to sweetener [1]: not able to recover
pEC50 [2, 7]: 3.00
response in dose-response experiment ([2]; dose-response): good responses
Bottom (B) of sigmoid dose-response fit [2]: −5.754
Top (T) of sigmoid dose-response fit [2]: 56.59
calcium response to sweetener [3]: no response
pEC50 [4, 7]: 2.68
response in dose-response experiment ([4]; dose-response): good responses
Top (T) of sigmoid dose-response fit [4, 6]: 69.46
response in dose-response experiment [5]: good response
Bottom (B) of sigmoid dose-response fit [5]: −165.1
Top (T) of sigmoid dose-response fit [5]: 92.82
